Results reported in ChEMBL document CHEMBL2069213, “Synthesis and evaluation of small libraries of triazolylmethoxy chalcones, flavanones and 2-aminopyrimidines as inhibitors of mycobacterial FAS-II and PknG” (Bioorg Med Chem, 2012).
Active and inactive are the calls of the source. No cut-off for these calls is given here.

How the values were obtained:
[1] = biological target: Serine/threonine-protein kinase PknG (Mycobacterium tuberculosis) (UniProt P9WI73); assay: Inhibition of Mycobacterium tuberculosis recombinant PKnG expressed in Escherichia coli BL21 (DE3) cells using myelin basic protein substrate at 50 uM by luciferase activity based ADP-Glo-luminescent kinase assay
Outline: (§1)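 6-His-PknG from M. tuberculosis genomic DNA cloned into pTriEx4, expressed in E. coli with 0.8 mM IPTG 4 h at 37 °C, purified by Ni2+-NTA then size exclusion. Compounds dissolved in DMSO; assayed with myelin basic protein substrate; ADP formed measured by ADP-Glo luminescence; AX20017 positive control; dose-response series.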

[2] = Toxicity against macrophages incubated for 48 hrs by resazurin dye reduction assay; assay type: cell-based, Macrophage
Outline: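 Macrophages from subconfluent monolayers seeded ~1 × 10^6 cells/well in RPMI-1640; compounds 100 to 12.5 µM, 48 h at 37 °C, 5% CO2; resazurin added for 4 h, fluorescence 535/590 nm read against untreated wells as % viability; CC50 taken from viability-versus-concentration plot; triplicates.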

[3] = biological target: Serine/threonine-protein kinase PknG (Mycobacterium tuberculosis) (UniProt P9WI73); assay: Inhibition of Mycobacterium tuberculosis recombinant PKnG expressed in Escherichia coli BL21 (DE3) cells using myelin basic protein substrate at 6.25 uM by luciferase activity based ADP-Glo-luminescent kinase assay; outline: as §1
[4] = biological target: Serine/threonine-protein kinase PknG (Mycobacterium tuberculosis) (UniProt P9WI73); assay: Inhibition of Mycobacterium tuberculosis recombinant PKnG expressed in Escherichia coli BL21 (DE3) cells using myelin basic protein substrate at 3.125 uM by luciferase activity based ADP-Glo-luminescent kinase assay; outline: as §1
[5] = biological target: Serine/threonine-protein kinase PknG (Mycobacterium tuberculosis) (UniProt P9WI73); assay: Inhibition of Mycobacterium tuberculosis recombinant PKnG expressed in Escherichia coli BL21 (DE3) cells using myelin basic protein substrate at 100 uM by luciferase activity based ADP-Glo-luminescent kinase assay; outline: as §1
[6] = biological target: Serine/threonine-protein kinase PknG (Mycobacterium tuberculosis) (UniProt P9WI73); assay: Inhibition of Mycobacterium tuberculosis recombinant PKnG expressed in Escherichia coli BL21 (DE3) cells using myelin basic protein substrate at 12.5 uM by luciferase activity based ADP-Glo-luminescent kinase assay; outline: as §1
[7] = biological target: Serine/threonine-protein kinase PknG (Mycobacterium tuberculosis) (UniProt P9WI73); assay: Inhibition of Mycobacterium tuberculosis recombinant PKnG expressed in Escherichia coli BL21 (DE3) cells using myelin basic protein substrate at 25 uM by luciferase activity based ADP-Glo-luminescent kinase assay; outline: as §1
[8] = system: Mycolicibacterium aurum; assay: Growth inhibition of Mycobacterium aurum expressing Mycobacterium tuberculosis H37Rv kas operon in fusion Escherichia coli lacZ gene at 50 uM incubated for 12 hrs; assay type: functional; settings: read-out: GI
[9] = system: Mycolicibacterium aurum; assay: Growth inhibition of Mycobacterium aurum expressing Mycobacterium tuberculosis H37Rv kas operon in fusion Escherichia coli lacZ gene at 100 uM incubated for 12 hrs; assay type: functional; settings: read-out: GI
[10] = system: Mycolicibacterium aurum; assay: Inhibition of FAS2 in recombinant Mycobacterium aurum expressing Mycobacterium tuberculosis H37Rv kas operon in fusion Escherichia coli lacZ gene assessed as increase in beta-galactosidase activity at 50 uM incubated for 12 hrs by lacZ reporter gene assay
Outline: (§2)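 Cells washed, sonicated in PBS pH 7.2; equal Bradford-quantified protein incubated with ONPG (4 mg/ml) 30 min at 37 °C, stopped with Na2CO3, read at 410 nm. Triplicates, experiment repeated twice; isoniazid positive control.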

[11] = system: Mycolicibacterium aurum; assay: Inhibition of FAS2 in recombinant Mycobacterium aurum expressing Mycobacterium tuberculosis H37Rv kas operon in fusion Escherichia coli lacZ gene assessed as increase in beta-galactosidase activity at 100 uM incubated for 12 hrs by lacZ reporter gene assay; outline: as §2

Sequence of Serine/threonine-protein kinase PknG (Mycobacterium tuberculosis) (P9WI73 whole entry, the tested form may be a part): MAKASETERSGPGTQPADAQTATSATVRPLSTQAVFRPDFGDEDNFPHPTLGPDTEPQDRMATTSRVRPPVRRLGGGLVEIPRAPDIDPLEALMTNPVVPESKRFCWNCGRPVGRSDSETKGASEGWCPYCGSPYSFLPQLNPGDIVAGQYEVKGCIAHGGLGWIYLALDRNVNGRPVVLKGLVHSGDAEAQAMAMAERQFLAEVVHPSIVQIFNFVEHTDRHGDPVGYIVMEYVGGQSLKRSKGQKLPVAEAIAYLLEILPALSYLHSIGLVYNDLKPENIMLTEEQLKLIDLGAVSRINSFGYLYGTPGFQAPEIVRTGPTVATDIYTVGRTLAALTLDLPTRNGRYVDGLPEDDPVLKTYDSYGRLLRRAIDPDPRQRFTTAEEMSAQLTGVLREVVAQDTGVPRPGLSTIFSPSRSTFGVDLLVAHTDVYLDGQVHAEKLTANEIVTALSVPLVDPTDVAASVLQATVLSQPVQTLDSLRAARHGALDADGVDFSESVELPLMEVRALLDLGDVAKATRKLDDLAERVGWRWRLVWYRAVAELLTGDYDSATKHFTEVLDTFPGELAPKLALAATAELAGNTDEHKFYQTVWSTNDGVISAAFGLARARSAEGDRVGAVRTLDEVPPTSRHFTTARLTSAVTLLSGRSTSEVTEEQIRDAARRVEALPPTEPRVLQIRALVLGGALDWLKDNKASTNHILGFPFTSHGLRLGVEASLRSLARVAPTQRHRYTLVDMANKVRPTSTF

Row | Compound | inhibition [5] [%] | inhibition of growth at 50 µM [8] [%] | inhibition of growth at 100 µM [9] [%] | further results
1 | Nc1nc(-c2ccccc2)cc(-c2ccc(OCc3cn(Cc4ccccc4)nn3)cc2O)n1 | 29 | – | – | inhibition [1]: 37%; CC50 at 48 h [2]: 76.5 µM; inhibition [3]: 4%; inhibition [4]: 5%; inhibition [6]: 18%; inhibition [7]: 14%
2 | Nc1nc(-c2ccc(Br)cc2)cc(-c2ccc(OCc3cn(Cc4ccc(Br)cc4)nn3)cc2O)n1 | 19 | – | – | inhibition [1]: 0%; inhibition [3]: 0%; inhibition [4]: 5%; inhibition [6]: 0%; inhibition [7]: 0%
3 | C#CCOc1ccc(C(C)=O)c(O)c1 | – | 2 | 35.6 | –
4 | O=C(/C=C/c1cccc2ccccc12)c1ccc(OCc2cn(Cc3ccccc3)nn2)cc1O | – | 2.6 | 51.6 | –
5 | CCCCCCn1cc(COc2ccc(-c3cc(-c4ccc(Cl)cc4)nc(N)n3)c(O)c2)nn1 | 43 | – | – | inhibition [1]: 0%; CC50 at 48 h [2]: 30.3 µM; inhibition [3]: 0%; inhibition [4]: 0%; inhibition [7]: 0%
6 | CCCCCCn1cc(COc2ccc(-c3cc(-c4ccc(C(C)C)cc4)nc(N)n3)c(O)c2)nn1 | 5 | – | – | –
7 | CCCCCCn1cc(COc2ccc3c(c2)OC(c2ccc(C(C)C)cc2)CC3=O)nn1 (stereo not drawn) | – | 34.1 | 56.4 | –
8 | COc1ccc(/C=C/C(=O)c2ccc(OCc3cn(Cc4ccccc4)nn3)cc2O)cc1 | – | 25.5 | 68.7 | –
9 | O=C1CC(c2ccccc2)Oc2cc(OCc3cn(Cc4ccc(Br)cc4)nn3)ccc21 (stereo not drawn) | – | 15.8 | 66.1 | –
10 | O=C1CC(c2ccc(Br)cc2)Oc2cc(OCc3cn(Cc4ccc(Br)cc4)nn3)ccc21 (stereo not drawn) | – | 50 | 70.6 | CC50 at 48 h [2]: 87.5 µM; inhibition [10]: inactive; inhibition [11]: inactive
11 | Nc1nc(-c2ccccc2)cc(-c2ccc(OCc3cn(Cc4ccc(Br)cc4)nn3)cc2O)n1 | 41 | – | – | inhibition [1]: 17%; CC50 at 48 h [2]: > 100 µM; inhibition [6]: 0%; inhibition [7]: 9%
12 | CCCCCCn1cc(COc2ccc(C(=O)/C=C/c3ccc(C(C)C)cc3)c(O)c2)nn1 | – | 0 | 31.4 | –
13 | CCCCCCn1cc(COc2ccc(C(=O)/C=C/c3ccc(OC)cc3)c(O)c2)nn1 | – | 6.2 | 44.7 | –
14 | CC(=O)c1ccc(OCc2cn(Cc3ccccc3)nn2)cc1O | – | 23.7 | 75.9 | inhibition [10]: inactive; inhibition [11]: inactive
15 | CC(=O)c1ccc(OCc2cn(Cc3ccc(Br)cc3)nn2)cc1O | – | 70.4 | 73.7 | inhibition [10]: inactive; inhibition [11]: inactive
16 | O=C(/C=C/c1cccc2ccccc12)c1ccc(OCc2cn(Cc3ccc(Br)cc3)nn2)cc1O | – | 0 | 63.2 | –
17 | CC(C)c1ccc(-c2cc(-c3ccc(OCc4cn(Cc5ccccc5)nn4)cc3O)nc(N)n2)cc1 | 28 | – | – | inhibition [1]: 16%; CC50 at 48 h [2]: > 100 µM; inhibition [3]: 0%; inhibition [4]: 0%; inhibition [6]: 0%; inhibition [7]: 0%
18 | CCCCCCn1cc(COc2ccc(C(=O)/C=C/c3cccc4ccccc34)c(O)c2)nn1 | – | 5.5 | 18.8 | –
19 | CC(C)c1ccc(-c2cc(-c3ccc(OCc4cn(Cc5ccc(Br)cc5)nn4)cc3O)nc(N)n2)cc1 | 5 | – | – | –
20 | O=C(/C=C/c1ccc(Cl)cc1)c1ccc(OCc2cn(Cc3ccccc3)nn2)cc1O | – | 11.6 | 28 | –
21 | CCCCCCn1cc(COc2ccc(C(=O)/C=C/c3ccccc3)c(O)c2)nn1 | – | 16.8 | 57.7 | –

Row | Compound | inhibition [5] [%] | inhibition of growth at 50 µM [8] [%] | inhibition of growth at 100 µM [9] [%] | further results
22 | CC(C)c1ccc(C2CC(=O)c3ccc(OCc4cn(Cc5ccc(Br)cc5)nn4)cc3O2)cc1 (stereo not drawn) | – | 31 | 72.5 | –
23 | CCCCCCn1cc(COc2ccc(-c3cc(-c4c(F)cccc4Cl)nc(N)n3)c(O)c2)nn1 | 11 | – | – | –
24 | CCCCCCn1cc(COc2ccc(-c3cc(-c4cccc5ccccc45)nc(N)n3)c(O)c2)nn1 | 11 | – | – | –
25 | C#CCOc1ccc(/C=C/C(=O)c2ccc(OCc3cn(Cc4ccccc4)nn3)cc2O)cc1 | – | 0 | 22 | –
26 | CCCCCCn1cc(COc2ccc(C(=O)/C=C/c3ccc(Br)cc3)c(O)c2)nn1 | – | 69.6 | 76.5 | CC50 at 48 h [2]: > 100 µM; inhibition [10]: inactive; inhibition [11]: inactive
27 | O=C(/C=C/c1c(F)cccc1Cl)c1ccc(OCc2cn(Cc3ccccc3)nn2)cc1O | – | 17.6 | 74.5 | –
28 | CCCCCCn1cc(COc2ccc(C(C)=O)c(O)c2)nn1 | – | 93.1 | 91.8 | inhibition [10]: inactive; inhibition [11]: inactive
29 | O=C1CC(c2ccccc2)Oc2cc(OCc3cn(Cc4ccccc4)nn3)ccc21 (stereo not drawn) | – | 27 | 74.8 | –
30 | O=C1CC(c2ccc(Cl)cc2)Oc2cc(OCc3cn(Cc4ccccc4)nn3)ccc21 (stereo not drawn) | – | 46.9 | 79.8 | –
31 | CCCCCCn1cc(COc2ccc(-c3cc(-c4ccc(OC)cc4)nc(N)n3)c(O)c2)nn1 | 4 | – | – | –
32 | C#CCOc1ccc(/C=C/C(=O)c2ccc(OCc3cn(CCCCCC)nn3)cc2O)cc1 | – | 39.6 | 56 | –
33 | CCCCCCn1cc(COc2ccc(C(=O)/C=C/c3ccc(Cl)cc3)c(O)c2)nn1 | – | 6.1 | 59 | –
34 | CCCCCCn1cc(COc2ccc3c(c2)OC(c2ccccc2)CC3=O)nn1 (stereo not drawn) | – | 19 | 70.2 | –
35 | C#CCOc1ccc(-c2cc(-c3ccc(OCc4cn(CCCCCC)nn4)cc3O)nc(N)n2)cc1 | 17 | – | – | –
36 | O=C(/C=C/c1ccc(Br)cc1)c1ccc(OCc2cn(Cc3ccc(Br)cc3)nn2)cc1O | – | 11.6 | 28 | –
37 | NC(=O)C1=C(NC(=O)C2CC2)CC2=C1CCCC2 | – | – | – | inhibition [1]: 24%; inhibition [6]: 12%; inhibition [7]: 22%
38 | CC(C)c1ccc(/C=C/C(=O)c2ccc(OCc3cn(Cc4ccccc4)nn3)cc2O)cc1 | – | 0 | 12.7 | –
39 | Nc1nc(-c2ccc(OCc3cn(Cc4ccccc4)nn3)cc2O)cc(-c2c(F)cccc2Cl)n1 | 12 | – | – | –
40 | Nc1nc(-c2ccc(Cl)cc2)cc(-c2ccc(OCc3cn(Cc4ccccc4)nn3)cc2O)n1 | 53 | – | – | CC50 at 48 h [2]: 66.6 µM; inhibition [3]: 5%; inhibition [4]: 4%; inhibition [6]: 5%; inhibition [7]: 19%
41 | CC(C)c1ccc(/C=C/C(=O)c2ccc(OCc3cn(Cc4ccc(Br)cc4)nn3)cc2O)cc1 | – | 0 | 17.8 | –
